Values joined by “and” are separate entries in the source; they are usually repeats but may differ in a detail not shown here. Equal entries are not always repeated.
Assays:
Rattus norvegicus [1] = test: Change in systolic blood pressure after iv administration of 4.12 uM/kg in anesthetized rats; assay type: functional, Artery
How it was run: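 Doses were 4.12 µM/kg (two agents), guanethidine 25, clonidine 0.108, hexamethonium 12, reserpine 8, papaverine 5 and histamine […]. Peak changes in systolic BP or HR were recorded.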

Rattus norvegicus [2] = test: Change in systolic blood pressure after iv administration of 400 ug/Kg in anesthetized rats; assay type: functional, Artery
How it was run: (§1)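 Urethane-anesthetized (10% w/v, […] ip in saline) adult male Wistar rats, trachea cannulated, breathing spontaneously, 37 °C. Femoral artery catheter for blood pressure, femoral vein for dosing. Sequential iv doses 50–3200 µg/kg (ratio 2.0) in saline, each given after parameters returned to baseline. Peak changes recorded; means ± SE, n = 12 (n = 7 at 3200 µg/kg).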

Rattus norvegicus [3] = test: Change in diastolic blood pressure after iv administration of 1600 ug/Kg in anesthetized rats; assay type: functional, Artery
How it was run: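 Adult male Wistar rats under ip ethylurethane (10% w/v in saline, 1 mL/kg) with tracheal cannula and spontaneous breathing, kept at 37 °C. Arterial BP was recorded by femoral artery catheter; compound in saline (50 µL) was given via femoral vein at 50–3200 µg/kg, ratio 2.0. Peak change is given as mean ± SE, n = 12 (n = 7 at 3200 µg/kg).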

Rattus norvegicus [4] = test: Change in diastolic blood pressure after iv administration of 1600 ug/Kg in the presence of acetylcholine (agonist) in anesthetized rats; assay type: functional, Artery
How it was run: (§2)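 Urethane-anesthetized male Wistar rats (16 rats, two equal groups) received 400 or 1600 µg/kg compound iv. Cardiovascular responses to iv agonist boluses (noradrenaline 1 µg/kg, acetylcholine 2.50 µg/kg, adrenaline, isoprenaline) were measured before and after compound dosing. Peak responses are given as mean ± SE; p < 0.05 versus control mean.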

Rattus norvegicus [5] = test: Change in diastolic blood pressure after iv administration of 1600 ug/Kg in the presence of noradrenaline (agonist) in anesthetized rats; assay type: functional, Artery; how it was run: as §2
Rattus norvegicus [6] = test: Change in diastolic blood pressure after iv administration of 400 ug/Kg in the presence of acetylcholine (agonist) in anesthetized rats; assay type: functional, Artery; how it was run: as §2
Rattus norvegicus [7] = test: Change in systolic blood pressure after iv administration of 800 ug/Kg compound (treatment with hexamethonium (5 mg/Kg, iv)in anesthetized rats; assay type: functional, Artery
How it was run: (§3)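 Anesthetized rats, n = 6 per group, received iv doses of 200–1600 µg/kg (ratio 2.0) either alone (control) or under pretreatment: continuous iv papaverine infusion 1 mg/kg/min, reserpine 5 mg/kg/day ip for 2 days, or hexamethonium 5 mg/kg iv. Peak changes in BP, heart rate and dP/dt recorded; means ± SE, p < 0.05 versus control.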

Rattus norvegicus [8] = test: Change in systolic blood pressure after iv administration of 800 ug/Kg compound (treatment with reserpine(5 mg/kg/day for 2 days, ip)in anesthetized rats; assay type: functional, Artery; how it was run: as §3
Rattus norvegicus [9] = test: Change in systolic blood pressure after iv administration of 800 ug/Kg in anesthetized rats; assay type: functional, Artery; how it was run: as §1
Rattus norvegicus [10] = test: Change in diastolic blood pressure after iv administration of 800 ug/Kg compound (treatment with papaverine(1 mg/Kg/min, iv)in anesthetized rats; assay type: functional, Artery
How it was run: (§4)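 In anesthetized male Wistar rats, responses to iv compound (200–1600 µg/kg, ratio 2.0) were measured alone and under three pretreatments: continuous iv papaverine infusion (1 mg/kg/min), ip reserpine (5 mg/kg/day for 2 days), or iv hexamethonium (5 mg/kg). Peak changes are given as mean ± SE, n = 6 per group; p < 0.05 versus control.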

Rattus norvegicus [11] = test: Change in systolic blood pressure after iv administration of 1600 ug/Kg compound (treatment with reserpine(5 mg/kg/day for 2 days, ip)in anesthetized rats; assay type: functional, Artery
How it was run: (§5)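 Urethane-anesthetized male Wistar rats, 6 per group, received iv doses of 200-1600 µg/kg (ratio 2.0) given alone or under a pretreatment. Pretreatments were continuous iv papaverine infusion (1 mg/kg/min), reserpine 5 mg/kg/day ip for 2 days, or hexamethonium 5 mg/kg iv. Peak changes in femoral arterial BP and HR were recorded; values are mean ± SE.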

Rattus norvegicus [12] = test: Change in heart rate after iv administration of 1600 ug/kg compound (treatment with reserpine(5 mg/kg/day for 2 days, ip))in anesthetized rats; assay type: functional; how it was run: as §4
Rattus norvegicus [13] = test: Change in heart rate after iv administration of 1600 ug/Kg in the presence of isoprenaline (agonist) in anesthetized rats; assay type: functional; how it was run: as §2
Rattus norvegicus [14] = test: Change in heart rate after iv administration of 50 ug/Kg in anesthetized rats; assay type: functional
How it was run: (§6)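 Male Wistar rats (299 ± 3 g) were anesthetized with ethylurethane ip, tracheally cannulated and breathing spontaneously, at 37 °C, and stabilized for 60 min. Doses of 50-3200 µg/kg (ratio 2.0) in saline were injected by femoral vein, 50 µL each. Recordings: femoral arterial BP, electromagnetic abdominal-aortic flow, SV from integrated pulsatile flow, polygraphic RF. Peak changes, mean ± SE, n = 12 (n = 7 at 3200).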

Rattus norvegicus [15] = test: Change in heart rate after iv administration of 800 ug/kg compound (treatment with papaverine(1 mg/kg/min, iv))in anesthetized rats; assay type: functional; how it was run: as §5
Rattus norvegicus [16] = test: Change in mean aortic flow after iv administration of 50 ug/Kg in anesthetized rats; assay type: functional; how it was run: as §6
Rattus norvegicus [17] = test: Change in mean aortic flow after iv administration of 800 ug/Kg in anesthetized rats; assay type: functional; how it was run: as §6
Rattus norvegicus [18] = test: Maximum rate of rise of the left ventricular isovolumetric pressure was measured after iv administration of 1600 ug/Kg compound (treatment with papaverine(1 mg/Kg/min, iv)in anesthetized rats; assay type: functional, Heart left ventricle; how it was run: as §3
Rattus norvegicus [19] = test: Maximum rate of rise of the left ventricular isovolumetric pressure after iv administration of 400 ug/Kg compound (treatment with hexamethonium (5 mg/Kg, iv)in anesthetized rats; assay type: functional, Heart left ventricle; how it was run: as §3
Rattus norvegicus [20] = test: Maximum rate of rise of the left ventricular isovolumetric pressure was measured after iv administration of 400 ug/Kg in the presence of noradrenaline (agonist) in anesthetized rats; assay type: functional, Heart left ventricle
How it was run: (§7)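 Anesthetized male Wistar rats, two groups of 8, received 400 or 1600 µg/kg iv. Before and after this dose, iv agonist challenges were given: noradrenaline 1 µg/kg, adrenaline, acetylcholine 2.50 µg/kg, or isoprenaline. Systolic/diastolic BP, heart rate and dP/dt responses were recorded before (control) and after dosing; significance was set at p < 0.05 versus control.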

Rattus norvegicus [21] = test: Change in respiratory frequency after iv administration of 400 ug/Kg in anesthetized rats; assay type: functional; how it was run: as §6
Rattus norvegicus [22] = test: Maximum rate of rise of the left ventricular isovolumetric pressure was measured after iv administration of 200 ug/Kg in anesthetized rats; assay type: functional, Heart left ventricle; how it was run: as §1
Rattus norvegicus [23] = test: Maximum rate of rise of the left ventricular isovolumetric pressure was measured after iv administration of 1600 ug/Kg in the presence of adrenaline (agonist) in anesthetized rats; assay type: functional, Heart left ventricle; how it was run: as §7
Rattus norvegicus [24] = test: Maximum rate of rise of the left ventricular isovolumetric pressure was measured after iv administration of 1600 ug/Kg in the presence of noradrenaline (agonist) in anesthetized rats; assay type: functional, Heart left ventricle; how it was run: as §7

## COc1ccc(C2C(c3ccc(OC)c(OC)c3)[C@H](C(=O)NCCCC/N=C(\N)NCC=C(C)C)[C@@H]2C(=O)NCCCC/N=C(\N)NCC=C(C)C)cc1OC (stereo partly specified) [CARACASANDIAMIDE]
Rattus norvegicus [1]
  BP: -43 mmHg
Rattus norvegicus [2]
  BP: -20 mmHg
  Change in BP: -19%
Rattus norvegicus [3]
  BP: -43 mmHg
  Change in BP: -55%
Rattus norvegicus [4]
  BP: -54 mmHg
Rattus norvegicus [5]
  BP: 10 mmHg
Rattus norvegicus [6]
  BP: -45 mmHg
Rattus norvegicus [7]
  BP: -50 mmHg
Rattus norvegicus [8]
  BP: -11 mmHg
Rattus norvegicus [9]
  BP: -30 mmHg
  Change in BP: -29%
Rattus norvegicus [10]
  BP: -16 mmHg
Rattus norvegicus [11]
  BP: -16 mmHg
Rattus norvegicus [12]
  Heart rate: -14 beats min-1
Rattus norvegicus [13]
  Heart rate: 79 beats min-1
Rattus norvegicus [14]
  Change in heart rate: -3%
  Heart rate: -9 beats min-1
Rattus norvegicus [15]
  Heart rate: -17 beats min-1
Rattus norvegicus [16]
  Change in mean aortic flow: 26%
  Mean aortic flow: 19 mL/min
Rattus norvegicus [17]
  Change in mean aortic flow: -34%
  Mean aortic flow: -25 mL/min
Rattus norvegicus [18]
  dP/dt: 3321 mmHg s-1
Rattus norvegicus [19]
  dP/dt: 3938 mmHg s-1
Rattus norvegicus [20]
  dP/dt: 5136 mmHg s-1
Rattus norvegicus [21]
  Change in respiratory frequency: -3 beats min-1 and -3%
Rattus norvegicus [22]
  Change in dP/dt: 22%
  dP/dt: 1369 mmHg s-1
Rattus norvegicus [23]
  dP/dt: 2739 mmHg s-1
Rattus norvegicus [24]
  dP/dt: 2225 mmHg s-1
